Reference: ChEMBL document CHEMBL4665656, “Toxicity, bioactivity, release of HS in vivo and pharmaco-kinetics of HS-donors with thiophosphamide structure” (Eur J Med Chem, 2019)

Key:
[1] = Induction of H2S generation assessed as Cmax at 150 uM incubated at 22 degC and pH 5 by fluorescence spectrophotometry; format: functional
Summary of the method: (§1)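 Donor at 150 µM final, mixed with 200 µM sulfonyl-azide fluorescent probe in buffer/acetonitrile (1:9) at set pH. Cuvette held in a water bath at 22 °C or 37 °C, with fluorescence read three times at intervals. H2S was quantified from a Na2S standard curve (0–200 µM, probe 200 µM).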

[2] = Induction of H2S generation assessed as half life at 150 uM incubated at 37 degC and pH 8 by fluorescence spectrophotometry; format: functional; summary of the method: as §1
[3] = Induction of H2S generation assessed as half life at 150 uM incubated at 37 degC and pH 5 by fluorescence spectrophotometry; format: functional; summary of the method: as §1
HeLa = assay: Cytotoxicity in human HeLa cells assessed as growth inhibition incubated for 24 hrs by MTT assay; format: functional, cell-based
Summary of the method: (§2)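 Cells were grown in RPMI 1640 with 10% FBS at 37 °C and 10% CO2, seeded at 6×10^3 cells/well. Exposure was 24 h, with viability by MTT, in triplicate cultures. IC50 was reported as mean ± SD.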

[4] = Induction of H2S generation assessed as Cmax at 150 uM incubated at 22 degC and pH 8 by fluorescence spectrophotometry; format: functional; summary of the method: as §1
[5] = Induction of H2S generation assessed as Cmax Induction of H2S generation assessed as Cmax at 150 uM incubated at 37 degC and pH 7.4 by fluorescence spectrophotometry; format: functional; summary of the method: as §1
[6] = Induction of H2S generation assessed as half life at 150 uM incubated at 22 degC and pH 7.4 by fluorescence spectrophotometry; format: functional; summary of the method: as §1
HT-29 = assay: Cytotoxicity in human HT-29 cells assessed as growth inhibition incubated for 24 hrs by MTT assay; format: functional, cell-based; details: HT-29, 24 h; summary of the method: as §2
[7] = Induction of H2S generation assessed as Cmax at 150 uM incubated at 37 degC and pH 1.2 by fluorescence spectrophotometry; format: functional; summary of the method: as §1
[8] = Induction of H2S generation assessed as half life at 150 uM incubated at 22 degC and pH 8 by fluorescence spectrophotometry; format: functional; summary of the method: as §1
[9] = Induction of H2S generation assessed as Cmax at 150 uM incubated at 22 degC and pH 1.2 by fluorescence spectrophotometry; format: functional; summary of the method: as §1
[10] = Induction of H2S generation assessed as half life at 150 uM incubated at 37 degC and pH 1.2 by fluorescence spectrophotometry; format: functional; summary of the method: as §1
[11] = Induction of H2S generation assessed as Cmax at 150 uM incubated at 22 degC and pH 7.4 by fluorescence spectrophotometry; format: functional; summary of the method: as §1
A549 = assay: Cytotoxicity in human A549 cells assessed as growth inhibition incubated for 24 hrs by MTT assay; format: functional, cell-based; details: A549, 24 h; summary of the method: as §2
[12] = Induction of H2S generation assessed as half life at 150 uM incubated at 22 degC and pH 5 by fluorescence spectrophotometry; format: functional; summary of the method: as §1
WI-38 = assay: Cytotoxicity in human W138 cells assessed as growth inhibition incubated for 24 hrs by MTT assay; format: cell-based; details: WI-38, 24 h; summary of the method: as §2
[13] = Induction of H2S generation assessed as Cmax Induction of H2S generation assessed as Cmax at 150 uM incubated at 37 degC and pH 8 by fluorescence spectrophotometry; format: functional; summary of the method: as §1
[14] = Induction of H2S generation assessed as half life at 150 uM incubated at 37 degC and pH 7.4 by fluorescence spectrophotometry; format: functional; summary of the method: as §1
[15] = Induction of H2S generation assessed as half life at 150 uM incubated at 22 degC and pH 1.2 by fluorescence spectrophotometry; format: functional; summary of the method: as §1
HepG2 = assay: Cytotoxicity in human HePG2 cells assessed as growth inhibition incubated for 24 hrs by MTT assay; format: functional, cell-based; details: HepG2, 24 h; summary of the method: as §2
MCF7 = assay: Cytotoxicity in human MCF-7 cells assessed as growth inhibition incubated for 24 hrs by MTT assay; format: functional, cell-based; details: MCF7, 24 h; summary of the method: as §2
[16] = Induction of H2S generation assessed as Cmax at 150 uM incubated at 37 degC and pH 5 by fluorescence spectrophotometry; format: functional; summary of the method: as §1

Structure (SMILES) | Cmax [1] | T1/2 [2] | T1/2 [3] | IC50 (HeLa) | Cmax [4] | T1/2 [6] | IC50 (HT-29) | Cmax [7] | T1/2 [8] | Cmax [9] | T1/2 [10] | Cmax [11] | IC50 (A549) | T1/2 [12] | IC50 (WI-38) | Cmax [13] | T1/2 [14] | T1/2 [15] | IC50 (HepG2) | IC50 (MCF7) | also measured
S=P1(c2ccccc2)NCCO1 (stereo not given) | 29.9 µM | 33.6 min | 32.6 min | 930 µM | 29.7 µM | 31.9 min | 539 µM | 35.6 µM | 31.3 min | 30 µM | 31.9 min | 29.9 µM | 622 µM | 32.7 min | 759 µM | 35.4 µM | 32.2 min | 33.8 min | 775 µM | 798 µM | Cmax [5]: 31.1 µM; Cmax [16]: 37 µM
C[C@H](NP(O)(=S)c1ccccc1)C(=O)O (stereo not given in full) | 103 µM | 3.4 min | 2.23 min | 888 µM | 103 µM | 3.72 min | 689 µM | 110 µM | 4.33 min | 104 µM | 1.67 min | 102 µM | 346 µM | 3.32 min | 351 µM | 106 µM | 2.75 min | 2.36 min | 858 µM | 832 µM | Cmax [5]: 108 µM; Cmax [16]: 106 µM
O=C(O)[C@H](Cc1ccccc1)NP(O)(=S)c1ccccc1 (stereo not given in full) | 121 µM | 4.7 min | 2.33 min | 712 µM | 120 µM | 3.54 min | 542 µM | 129 µM | 4.58 min | 122 µM | 1.53 min | 122 µM | 237 µM | 2.71 min | 690 µM | 127 µM | 2.61 min | 2.37 min | 671 µM | 663 µM | Cmax [5]: 128 µM; Cmax [16]: 129 µM
O=c1[nH]cc(F)c(=O)[nH]1 [FLUOROURACIL] | – | – | – | 120 µM | – | – | 146 µM | – | – | – | – | – | 104 µM | – | 202 µM | – | – | – | 112 µM | 136 µM | –
S=P1(c2ccccc2)NCCCN1 | 27.2 µM | 28.4 min | 29.6 min | 793 µM | 27.1 µM | 27.5 min | 600 µM | 35.7 µM | 29 min | 27 µM | 27.8 min | 27.2 µM | 876 µM | 29.8 min | 381 µM | 35.7 µM | 27.1 min | 29.2 min | 801 µM | 850 µM | Cmax [16]: 35.5 µM
S=P1(c2ccccc2)NCCN1 | 28.4 µM | 31.6 min | 32.9 min | 968 µM | 28.3 µM | 30.9 min | 780 µM | 35.7 µM | 30 min | 28.5 µM | 31.2 min | 28.4 µM | 641 µM | 31.1 min | 958 µM | 34.8 µM | 31.1 min | 32.5 min | 657 µM | 713 µM | Cmax [5]: 29.9 µM; Cmax [16]: 35.4 µM
O=C(O)[C@@H]1CCCN1P(O)(=S)c1ccccc1 (stereo not given in full) | 4.2 µM | 9.83 min | 9.15 min | 839 µM | 4.1 µM | 9.27 min | 932 µM | 4.2 µM | 10.8 min | 4 µM | 10.4 min | 4 µM | 519 µM | 10.6 min | 872 µM | 4.3 µM | 9.92 min | 10.9 min | 816 µM | 874 µM | Cmax [5]: 4.2 µM; Cmax [16]: 4.2 µM
S=P1(c2ccccc2)OCC2CCCN21 (stereo not given) | 27.1 µM | 27.5 min | 28.6 min | 984 µM | 27.1 µM | 27.3 min | 636 µM | 36.2 µM | 29.2 min | 27.1 µM | 27.8 min | 26.9 µM | – | 28.2 min | 503 µM | 33.7 µM | 28.9 min | 29.9 min | 531 µM | 920 µM | Cmax [5]: 28.2 µM; Cmax [16]: 36.8 µM
CC(C)C[C@H](NP(O)(=S)c1ccccc1)C(=O)O (stereo not given in full) | 112 µM | 3.59 min | 2.75 min | 835 µM | 111 µM | 3.72 min | 756 µM | 119 µM | 4.44 min | 113 µM | 2.04 min | 112 µM | 273 µM | 3.25 min | 438 µM | 116 µM | 2.83 min | 2.65 min | 415 µM | 643 µM | Cmax [5]: 118 µM; Cmax [16]: 118 µM
CSCC[C@H](NP(O)(=S)c1ccccc1)C(=O)O (stereo not given in full) | 113 µM | 3.55 min | 2.44 min | 919 µM | 113 µM | 3.32 min | 826 µM | 120 µM | 4.26 min | 114 µM | 2.2 min | 112 µM | 309 µM | 3.64 min | 546 µM | 118 µM | 2.83 min | 2.68 min | 286 µM | 671 µM | Cmax [5]: 120 µM; Cmax [16]: 120 µM
S=P1(c2ccccc2)OCCCO1 | 25.7 µM | 35.8 min | 34.7 min | 1280 µM | 25.7 µM | 34.6 min | 991 µM | 38.4 µM | 33 min | 24.8 µM | 34.2 min | 24.4 µM | 569 µM | 35.8 min | 653 µM | 35.7 µM | 33 min | 33.5 min | 612 µM | 853 µM | Cmax [5]: 27.2 µM; Cmax [16]: 37.4 µM
CC[C@H](C)[C@H](NP(O)(=S)c1ccccc1)C(=O)O (stereo not given in full) | 117 µM | 4.17 min | 2.72 min | 972 µM | 117 µM | 3.65 min | 782 µM | 123 µM | 4.04 min | 119 µM | 1.53 min | 117 µM | 236 µM | 2.87 min | 658 µM | 122 µM | 2.91 min | 2.04 min | 604 µM | 601 µM | Cmax [5]: 123 µM; Cmax [16]: 123 µM
S=P1(c2ccccc2)OCCO1 | 27.9 µM | 25 min | 27.9 min | 679 µM | 27.5 µM | 26.6 min | 882 µM | 35.7 µM | 26.5 min | 28.4 µM | 25.8 min | 27.7 µM | 679 µM | 25.1 min | 381 µM | 35.7 µM | 25.9 min | 25.4 min | 804 µM | 748 µM | Cmax [5]: 29.1 µM; Cmax [16]: 35.7 µM
CC(C)[C@H](NP(O)(=S)c1ccccc1)C(=O)O (stereo not given in full) | 122 µM | 3.62 min | 2.25 min | 809 µM | 122 µM | 3.11 min | 602 µM | 125 µM | 4.42 min | 121 µM | 1.55 min | 122 µM | 294 µM | 2.42 min | 546 µM | 124 µM | 2.84 min | 2.13 min | 690 µM | 542 µM | Cmax [5]: 125 µM; Cmax [16]: 126 µM
